Calls of active or inactive are those of the source. The calls are words filed in the database; no cut-off is given here.
Key:
[1] = target: T1, COX1 (prostaglandin G/H synthase 1) (Ovis aries, UniProt P05979); assay: Inhibition of ovine COX1 assessed as reduction in PGF2alpha production at 100 uM by ELISA; details: sheep, ovine COX1 enzyme
T1 sequence (P05979 whole entry): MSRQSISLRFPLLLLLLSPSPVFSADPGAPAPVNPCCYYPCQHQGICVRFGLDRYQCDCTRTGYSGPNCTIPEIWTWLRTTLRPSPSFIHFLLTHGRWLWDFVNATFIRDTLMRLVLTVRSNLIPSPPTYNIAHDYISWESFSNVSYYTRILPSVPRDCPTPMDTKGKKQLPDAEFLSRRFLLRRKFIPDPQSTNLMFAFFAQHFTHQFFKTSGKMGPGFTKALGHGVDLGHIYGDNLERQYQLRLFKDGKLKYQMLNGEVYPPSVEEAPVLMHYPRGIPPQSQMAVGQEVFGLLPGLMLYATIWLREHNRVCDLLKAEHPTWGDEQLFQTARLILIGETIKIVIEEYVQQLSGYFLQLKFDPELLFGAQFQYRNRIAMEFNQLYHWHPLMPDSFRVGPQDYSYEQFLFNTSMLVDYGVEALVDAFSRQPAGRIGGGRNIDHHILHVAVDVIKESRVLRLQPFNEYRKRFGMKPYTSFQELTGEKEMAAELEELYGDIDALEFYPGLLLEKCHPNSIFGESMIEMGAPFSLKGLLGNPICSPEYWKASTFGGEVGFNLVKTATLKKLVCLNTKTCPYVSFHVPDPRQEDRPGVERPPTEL
Method in brief: (§1)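 Ovine COX1 or human COX2 reaction in a commercial inhibitor screening kit. PGH2 formed is reduced with SnCl2 to PGF2α, which is quantified by enzyme immunoassay (absorbance). Single-point inhibition at 100 µM given as % ± SE. IC50 by linear regression. Mean ± SE of at least three experiments.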

CWR22R [2] = assay: Synergistic antiproliferative activity against human 22Rv1 cells assessed as reduction in cell viability at 20 uM after 72 hrs in presence of enzalutamide by sulforhodamine B colorimetric proliferation assay; assay type: functional
CWR22R [3] = assay: Synergistic antiproliferative activity against human 22Rv1 cells assessed as reduction in cell viability at 20 uM after 72 hrs in presence of abiraterone by sulforhodamine B colorimetric proliferation assay; assay type: functional
[4] = target: Prostaglandin G/H synthase 2 (Homo sapiens) (UniProt P35354); assay: Inhibition of human COX2 assessed as reduction in PGF2alpha production at 100 uM by ELISA; details: human COX2 enzyme
Prostaglandin G/H synthase 2 (Homo sapiens), sequence (P35354 whole entry, looked up): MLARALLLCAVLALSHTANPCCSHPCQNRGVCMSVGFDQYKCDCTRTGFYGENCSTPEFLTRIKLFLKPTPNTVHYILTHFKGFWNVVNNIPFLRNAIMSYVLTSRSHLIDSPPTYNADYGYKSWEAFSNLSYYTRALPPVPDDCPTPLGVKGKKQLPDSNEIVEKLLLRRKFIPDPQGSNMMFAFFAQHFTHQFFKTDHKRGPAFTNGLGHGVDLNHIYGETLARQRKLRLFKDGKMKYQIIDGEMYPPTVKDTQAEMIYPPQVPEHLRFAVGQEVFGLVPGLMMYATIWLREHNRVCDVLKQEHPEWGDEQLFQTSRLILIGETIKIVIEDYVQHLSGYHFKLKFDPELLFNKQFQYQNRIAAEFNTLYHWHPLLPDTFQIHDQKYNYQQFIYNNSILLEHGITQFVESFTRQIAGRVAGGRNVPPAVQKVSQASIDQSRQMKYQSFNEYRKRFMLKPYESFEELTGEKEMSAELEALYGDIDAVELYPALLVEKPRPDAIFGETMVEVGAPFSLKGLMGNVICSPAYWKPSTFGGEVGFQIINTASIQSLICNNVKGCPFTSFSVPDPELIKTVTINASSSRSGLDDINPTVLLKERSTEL

[5] = target: T2, Prostaglandin G/H synthase 1 (Ovis aries, UniProt P05979); assay: Inhibition of ovine COX1 assessed as reduction in PGF2alpha production by ELISA; method in brief: as §1
T2 sequence (P05979 whole entry): T1 sequence (P05979 whole entry)

[6] = target: T3, Aldo-keto reductase family 1 member C2 (Homo sapiens, UniProt P52895); assay: Inhibition of recombinant N-terminal GST-tagged human AKR1C2 expressed in Escherichia coli BL21 (DE) Codon Plus RP cells using S-tetralol as substrate in presence of NADP+ by fluorimetric analysis
T3 sequence (P52895 whole entry): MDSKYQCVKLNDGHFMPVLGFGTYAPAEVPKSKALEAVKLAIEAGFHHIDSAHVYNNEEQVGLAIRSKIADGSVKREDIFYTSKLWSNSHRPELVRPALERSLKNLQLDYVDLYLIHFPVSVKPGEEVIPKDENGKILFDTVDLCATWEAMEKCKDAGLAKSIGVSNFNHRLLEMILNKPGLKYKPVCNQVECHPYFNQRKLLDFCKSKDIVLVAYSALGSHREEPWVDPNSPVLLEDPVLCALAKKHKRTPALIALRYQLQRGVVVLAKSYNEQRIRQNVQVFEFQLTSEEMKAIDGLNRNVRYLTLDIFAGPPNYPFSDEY
Method in brief: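 GST-tagged AKR1C2 purified on glutathione sepharose with thrombin cleavage. Percent inhibition from initial velocities versus solvent controls. IC50 as means of two experiments, each in triplicate.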

[7] = target: T4, Aldo-keto reductase family 1 member C3 (Homo sapiens, UniProt P42330); assay: Inhibition of recombinant N-terminal GST-tagged human AKR1C3 expressed in Escherichia coli BL21 (DE) Codon Plus RP cells using S-tetralol as substrate in presence of NADP+ by fluorimetric analysis
T4 sequence (P42330 whole entry): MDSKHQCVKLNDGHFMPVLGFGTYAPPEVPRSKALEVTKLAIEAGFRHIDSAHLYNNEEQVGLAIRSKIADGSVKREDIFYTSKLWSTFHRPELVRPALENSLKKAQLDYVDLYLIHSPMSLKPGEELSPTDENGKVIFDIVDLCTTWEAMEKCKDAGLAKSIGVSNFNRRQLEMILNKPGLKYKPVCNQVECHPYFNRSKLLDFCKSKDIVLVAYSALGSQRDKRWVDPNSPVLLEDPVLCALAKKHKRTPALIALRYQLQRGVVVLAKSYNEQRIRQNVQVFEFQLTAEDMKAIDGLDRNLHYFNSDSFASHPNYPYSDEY

CWR22R [8] = assay: Antiproliferative activity against human 22Rv1 cells after 72 hrs by sulforhodamine B colorimetric assay; assay type: functional, cell-based; details: 22Rv1, 72 h
CWR22R [9] = assay: Reduction in PSA expression level in human 22Rv1 cells at 1 to 30 uM by Western blot analysis; assay type: functional, cell-based
Method in brief: (§2)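 22RV1 treated for 72 h at three concentrations. Viable cells lysed in RIPA buffer with protease inhibitors, protein measured by Bradford, 20 µg run on SDS-PAGE and transferred to nitrocellulose. Probed overnight at 4 °C with goat polyclonal anti-PSA (1:500), β-actin as reference, HRP secondary, ECL detection; Ponceau staining as loading check.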

CWR22R [10] = assay: Potency index, ratio of IC50 for flufenamic acid to IC50 for test compound for antiproliferative activity against human 22Rv1 cells after 72 hrs by sulforhodamine B colorimetric assay; assay type: functional
CWR22R [11] = assay: Reduction in PSA expression level in human 22Rv1 cells by Western blot analysis; assay type: functional, cell-based; method in brief: as §2
[12] = target: T5, Aldo-keto reductase family 1 member C3 (Homo sapiens) (UniProt P42330); assay: Inhibition of AKR1C3-mediated testosterone production in human 22Rv1 cells preincubated for 1 hr followed by androstenedione addition and measured after 24 hrs by ELISA; assay type: cell-based
T5 sequence (whole entry): T4 sequence (P42330 whole entry)
Method in brief: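 22RV1 at 30,000 cells/well in RPMI with 10% charcoal-stripped serum, 37 °C, 5% CO2, 24 h. Inhibitor added at 4 concentrations for 1 h, then androstenedione 28 nM; further 24 h. Testosterone in supernatant quantified by ELISA. Means of two separate experiments, each in triplicate.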

CWR22R [13] = assay: Antiproliferative activity against human 22Rv1 cells assessed as inhibition of cell proliferation at 100 uM after 72 hrs by sulforhodamine B colorimetric assay; assay type: functional; details: 22Rv1, 72 h

Structure (SMILES) | inhibition at 100 µM [1] [%] | inhibition at 100 µM [4] [%] | IC50 [5] [µM] | IC50 [6] [µM] | IC50 [7] [µM] | inhibition [12] | Activity (CWR22R [2]) | Activity (CWR22R [3]) | IC50 (CWR22R [8]) [µM] | Activity (CWR22R [9]) | Ratio IC50 (CWR22R [10]) | Activity (CWR22R [11]) | inhibition at 100 µM (CWR22R [13]) [%]
COc1ccc(Cn2nnc(O)c2C(=O)Nc2cccc(C(F)(F)F)c2)cc1 | – | – | – | – | – | – | – | – | – | inactive | – | – | –
Oc1noc2cccc(Nc3cccc(S(F)(F)(F)(F)F)c3)c12 | 0 | 4.3 | > 100 | 4.29 | 0.31 | – | – | – | 64.9 | – | – | – | –
COc1ccc(Cn2nnc(O)c2C(=O)Nc2cccc(C(F)(F)F)c2)cc1OC | 0 | 0.87 | > 100 | 108 | 0.4 | – | – | – | 59.2 | – | – | Dose-dependent effect | –
O=[N+]([O-])c1cccc(Nc2cccc3onc(O)c23)c1 | 0 | 0.37 | > 100 | 5.7 | 1.41 | – | – | – | > 100 | – | – | – | 31.1
Oc1noc2ccc(Nc3cccc(C(F)(F)F)c3)cc12 | 29 | 0 | > 100 | 66.9 | 3.48 | – | – | – | 74.8 | – | – | – | –

Continued, in another order:

inhibition at 100 µM [1] [%] | inhibition at 100 µM [4] [%] | IC50 [5] [µM] | IC50 [6] [µM] | IC50 [7] [µM] | inhibition [12] | Structure (SMILES) | Activity (CWR22R [2]) | Activity (CWR22R [3]) | IC50 (CWR22R [8]) [µM] | Activity (CWR22R [9]) | Ratio IC50 (CWR22R [10]) | Activity (CWR22R [11]) | inhibition at 100 µM (CWR22R [13]) [%]
2.1 | 0 | > 100 | 119 | – | – | Oc1noc2cccc(Nc3cc(C(F)(F)F)cc(C(F)(F)F)c3)c12 | 10 - 25% | 10 - 25% | – | – | – | – | –
29 | 13 | > 100 | 4.38 | 0.55 | – | Oc1noc2cccc(Nc3cccc(C(F)(F)F)c3)c12 | – | – | 64.8 | – | – | – | –
0 | 0 | > 100 | 54.9 | 0.19 | Dose-dependent effect | O=C(Nc1cccc(C(F)(F)F)c1)c1c(O)nnn1Cc1ccc(OC(F)(F)F)cc1 | 10 - 25% | 10 - 25% | 31.3 | – | >=4 | Dose-dependent effect | –

— ChEMBL document CHEMBL4229374 (Eur J Med Chem, 2018)
